ChEMBL document CHEMBL1275356, “Redox-silent tocotrienol esters as breast cancer proliferation and migration inhibitors” (Bioorg Med Chem, 2010)

How the values were obtained:
[1] = Cytotoxicity against mouse +SA cells after 24 hrs by MTT assay; assay type: functional, cell-based; details: +SA cell
Procedure, shortened: (§1)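 Compounds dissolved in DMSO, conjugated overnight to 10% BSA at 37 °C, tested at 0–40 µM, final DMSO <0.1%. +SA cells seeded at 5 × 10⁴/well or CL-S1 at 1 × 10⁵/well (six wells/group), grown 3 days (~70% confluent), then treated 24 h. MTT 0.42 mg/mL, 4 h at 37 °C; crystals dissolved in isopropanol, read at 570 nm. Cell number from standard curve; IC50 by linear regression.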

MDA-MB-231 = experiment: Antimigratory activity against human MDA-MB-231 at 5 uM after 24 hrs by wound-healing assay; assay type: functional; details: MDA-MB-231, 24 h
Procedure, shortened: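 MDA-MB-231 grown in RPMI 1640 with 10 mM HEPES, 4 mM L-glutamine, 10% FBS, 5% CO2, 37 °C. Confluent (>95%) monolayers scratched with pipette tip, washed with PBS, then given compound in DMSO at 5 µM (DMSO vehicle control), in triplicate. After 24 h under serum starvation, cells fixed and Diff Quick stained. Migrated cells counted in ≥3 random 400× fields, mean ± SEM.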

[2] = Cytotoxicity against mouse CL-S1 cells assessed as cell viability after 24 hrs by MTT assay; assay type: cell-based; details: cl-s1, 24 h; procedure, shortened: as §1
[3] = Chemical stability of the compound in phosphate buffer at pH 7.4 after 24 hrs by HPLC method relative to zero time concentration; assay type: physicochemical
Procedure, shortened: (§2)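 500 µg/mL compound dissolved in pH 7.4 phosphate buffer in amber vials and kept at 37 °C. Samples taken at 0, 0.5, 1, 2, 4, 6 and 24 h, mixed with equal volume methanol, analysed by HPLC with UV at 295 nm. Amount expressed relative to the zero-time concentration.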

[4] = Chemical stability of the compound in phosphate buffer at pH 7.4 after 1 hr by HPLC method relative to zero time concentration; assay type: physicochemical; details: pH 7.4, 1 h; procedure, shortened: as §2
[5] = Solubility of the compound in phosphate buffer at pH 7.4 after up to 24 hrs by HPLC method relative to alpha-tocotrienol; assay type: physicochemical; details: pH 7.4, 24 h
Procedure, shortened: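 About 5.6 mg compound added to 3 mL pH 7.4 phosphate buffer in amber vials and shaken at 25 °C for 24 h. Centrifuged 5000 rpm, 10 min; clear supernatant sampled at 0, 1, 2, 4, 6 and 24 h. Concentration determined by HPLC with UV at 295 nm.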

[6] = Stability of the compound in rat plasma after 24 hrs by HPLC method relative to zero time concentration; assay type: ADME, cell-free; details: read-out: Stability
Procedure, shortened: (§3)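 50 µg/mL compound dissolved in rat plasma in amber vials and incubated at 37 °C. Samples taken at 0, 0.5, 1, 2, 4, 6 and 24 h, mixed with 100 µL methanol, centrifuged 14,000 rpm for 10 min. Supernatant analysed by HPLC with UV at 295 nm, relative to zero-time concentration.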

[7] = Stability of the compound in rat plasma after 4 hrs by HPLC method relative to zero time concentration; assay type: ADME, cell-free; details: read-out: Stability; procedure, shortened: as §3

## CC(C)=CCC/C(C)=C/CC/C(C)=C/CC[C@]1(C)CCc2cc(OC(=O)/C=C\C(=O)O)cc(C)c2O1
[1]
  IC50: 0.87 µM

## CC(=O)Oc1cc(C(=O)Oc2cc3c(c(C)c2C)O[C@](C)(CC/C=C(\C)CC/C=C(\C)CCC=C(C)C)CC3)cc(OC(C)=O)c1OC(C)=O
[1]
  IC50: 1.72 µM

## CC(C)=CCC/C(C)=C/CC/C(C)=C/CC[C@]1(C)CCc2c(C)c(OC(=O)c3cc(C(=O)O)ccc3C(=O)O)c(C)c(C)c2O1
[1]
  IC50: 1.46 µM
MDA-MB-231
  inhibition at 5 µM: 50%

## CC(C)=CCC/C(C)=C/CC/C(C)=C/CC[C@]1(C)CCc2cc(OC(=O)CC(C)CC(=O)O)c(C)c(C)c2O1 (stereo not given in full)
[1]
  IC50: 19.2 µM
[2]
  Activity: Non-toxic

## CC(C)=CCC/C(C)=C/CC/C(C)=C/CC[C@]1(C)CCc2c(C)c(O)c(C)c(C)c2O1 [ALPHA-TOCOTRIENOL]
[1]
  IC50: 5 µM
[3]; buffer, pH 7.4, 24 h
  Stability: Unstable
[4]
  Stability: Unstable

## CC(=O)Oc1ccc(/C=C/C(=O)Oc2cc3c(c(C)c2C)O[C@](C)(CC/C=C(\C)CC/C=C(\C)CCC=C(C)C)CC3)cc1OC(C)=O
[1]
  IC50: > 40 µM
[2]
  Activity: Non-toxic

## CC(C)=CCC/C(C)=C/CC/C(C)=C/CC[C@]1(C)CCc2cc(O)cc(C)c2O1 [DELTA-TOCOTRIENOL]
[1]
  IC50: 3 µM

## CC(C)=CCC/C(C)=C/CC/C(C)=C/CC[C@]1(C)CCc2cc(OC(=O)c3cc(C(=O)O)ccc3C(=O)O)cc(C)c2O1
[1]
  IC50: 1.5 µM
MDA-MB-231
  inhibition at 5 µM: 50%

## CC(C)=CCC/C(C)=C/CC/C(C)=C/CC[C@]1(C)CCc2cc(OC(=O)/C=C\C(=O)O)c(C)c(C)c2O1
[1]
  IC50: 2.3 µM
MDA-MB-231
  inhibition at 5 µM: 50%

## CC(C)=CCC/C(C)=C/CC/C(C)=C/CC[C@]1(C)CCc2cc(O)c(C)c(C)c2O1 [GAMMA-TOCOTRIENOL]
[1]
  IC50: 4 µM

## CC(C)=CCC/C(C)=C/CC/C(C)=C/CC[C@]1(C)CCc2c(C)c(OC(=O)c3ccc(C(=O)O)cc3C(=O)O)c(C)c(C)c2O1
[1]
  IC50: 1.5 µM
MDA-MB-231
  inhibition at 5 µM: 50%

## CC(C)=CCC/C(C)=C/CC/C(C)=C/CC[C@]1(C)CCc2cc(OC(=O)c3ccc(C(=O)O)cc3C(=O)O)c(C)c(C)c2O1
[1]
  IC50: 0.62 µM

## CC(C)=CCC/C(C)=C/CC/C(C)=C/CC[C@]1(C)CCc2cc(OC(=O)c3ccccc3)c(C)c(C)c2O1
[1]
  IC50: 6.55 µM
[2]
  Activity: Non-toxic
MDA-MB-231
  inhibition at 5 µM: 50%

## CC(C)=CCC/C(C)=C/CC/C(C)=C/CC[C@]1(C)CCc2cc(OC(=O)c3cc(C(=O)O)ccc3C(=O)O)c(C)c(C)c2O1
[1]
  IC50: 1.44 µM

## CC(C)=CCC/C(C)=C/CC/C(C)=C/CC[C@]1(C)CCc2c(C)c(OC(=O)/C=C\C(=O)O)c(C)c(C)c2O1
[1]
  IC50: 0.52 µM
[5]
  fold change (FC): 1000
[6]
  remaining at 24 h: 43%
[3]; phosphate buffer, pH 7.4, read-out: Stability
  remaining at 24 h: 100%
[7]
  remaining at 4 h: 81%
MDA-MB-231
  inhibition at 5 µM: 50%
